{"source": "ChEMBL document CHEMBL4177648", "about": "“Benzofuran-dihydropyridine hybrids: A new class of potential bone anabolic agents” (Bioorg Med Chem, 2017)", "key": {"Calvarial osteoblast [1]": {"test_system": "Calvarial osteoblast", "experiment": "Upregulation of Bmp2 mRNA levels in rat calvarial osteoblasts at 10 nM after 48 hrs by qRT-PCR analysis relative to control", "assay_type": "functional", "outline": "(§1)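 Rat pup calvarial osteoblasts were treated for 48 h with compound. Total RNA was extracted with TRIzol and checked by A260 and A260/A280. qRT-PCR used 45 cycles (94 °C, 62 °C, 72 °C steps) and was normalised to GAPDH. Fold change is over untreated cells; n=5, mean ± SEM.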"}, "Calvarial osteoblast [2]": {"test_system": "Calvarial osteoblast", "experiment": "Upregulation of Bmp2 mRNA levels in rat calvarial osteoblasts at 1 uM after 48 hrs by qRT-PCR analysis relative to control", "assay_type": "functional", "outline": "as §1"}, "Calvarial osteoblast [3]": {"test_system": "Calvarial osteoblast", "experiment": "Upregulation of Col1 mRNA levels in rat calvarial osteoblasts at 1 uM after 48 hrs by qRT-PCR analysis relative to control", "assay_type": "functional", "outline": "as §1"}, "Calvarial osteoblast [4]": {"test_system": "Calvarial osteoblast", "experiment": "Anabolic activity in rat calvarial osteoblasts assessed as induction of alkaline phosphatase activity at 10 nM after 48 hrs in presence of beta-glycerophosphate and ascorbic acid by p-nitrophenyl phosphate substrate based assay (reference value: 1 to 1.21)", "assay_type": "functional"}, "Calvarial osteoblast [5]": {"test_system": "Calvarial osteoblast", "experiment": "Anabolic activity in rat calvarial osteoblasts assessed as induction of alkaline phosphatase activity at 100 uM after 48 hrs in presence of beta-glycerophosphate and ascorbic acid by p-nitrophenyl phosphate substrate based assay (reference value: 1 to 1.21)", "assay_type": "functional"}, "Calvarial osteoblast [6]": {"test_system": "Calvarial osteoblast", "experiment": "Anabolic activity in rat calvarial osteoblasts assessed as induction of alkaline phosphatase activity at 1 pM after 48 hrs in presence of beta-glycerophosphate and ascorbic acid by p-nitrophenyl phosphate substrate based assay (reference value: 1 to 1.21)", "assay_type": "functional"}, "Calvarial osteoblast [7]": {"test_system": "Calvarial osteoblast", "experiment": "Upregulation of Col1 mRNA levels in rat calvarial osteoblasts at 10 nM after 48 hrs by qRT-PCR analysis relative to control", "assay_type": "functional", "outline": "as §1"}, "Calvarial osteoblast [8]": {"test_system": "Calvarial osteoblast", "experiment": "Upregulation of Runx2 mRNA levels in rat calvarial osteoblasts at 1 uM after 48 hrs by qRT-PCR analysis relative to control", "assay_type": "functional", "outline": "as §1"}, "Calvarial osteoblast [9]": {"test_system": "Calvarial osteoblast", "experiment": "Upregulation of ALP mRNA levels in rat calvarial osteoblasts at 1 uM after 48 hrs by qRT-PCR analysis relative to control", "assay_type": "functional", "outline": "as §1"}, "Calvarial osteoblast [10]": {"test_system": "Calvarial osteoblast", "experiment": "Upregulation of Osx mRNA levels in rat calvarial osteoblasts at 1 uM after 48 hrs by qRT-PCR analysis relative to control", "assay_type": "functional", "outline": "as §1"}, "Calvarial osteoblast [11]": {"test_system": "Calvarial osteoblast", "experiment": "Anabolic activity in rat calvarial osteoblasts assessed as induction of alkaline phosphatase activity at 1 uM after 48 hrs in presence of beta-glycerophosphate and ascorbic acid by p-nitrophenyl phosphate substrate based assay (reference value: 1 to 1.21)", "assay_type": "functional"}, "Calvarial osteoblast [12]": {"test_system": "Calvarial osteoblast", "experiment": "Anabolic activity in rat calvarial osteoblasts assessed as induction of alkaline phosphatase activity after 48 hrs in presence of beta-glycerophosphate and ascorbic acid by p-nitrophenyl phosphate substrate based assay", "assay_type": "functional, cell-based"}, "Calvarial osteoblast [13]": {"test_system": "Calvarial osteoblast", "experiment": "Anabolic activity in rat calvarial osteoblasts assessed as induction of alkaline phosphatase activity at 100 pM after 48 hrs in presence of beta-glycerophosphate and ascorbic acid by p-nitrophenyl phosphate substrate based assay (reference value: 1 to 1.21)", "assay_type": "functional"}, "Calvarial osteoblast [14]": {"test_system": "Calvarial osteoblast", "experiment": "Upregulation of Runx2 mRNA levels in rat calvarial osteoblasts at 10 nM after 48 hrs by qRT-PCR analysis relative to control", "assay_type": "functional", "outline": "as §1"}, "Calvarial osteoblast [15]": {"test_system": "Calvarial osteoblast", "experiment": "Upregulation of Osx mRNA levels in rat calvarial osteoblasts at 10 nM after 48 hrs by qRT-PCR analysis relative to control", "assay_type": "functional", "outline": "as §1"}, "Calvarial osteoblast [16]": {"test_system": "Calvarial osteoblast", "experiment": "Induction of mineralization in rat calvarial osteoblasts at 10 nM after 21 days by Alizarin-red dye based assay", "assay_type": "functional, cell-based", "outline": "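Rat pup calvarial osteoblasts were seeded at 1×10^4 cells/well in differentiation medium with compound. Medium was changed every other day for 21 days. Cells were fixed in 4% paraformaldehyde and stained with 40 mM Alizarin red (pH 4.5). Stain was extracted with 10% acetic acid, heated to 85 °C, and neutralised with NH4OH. Absorbance was read at 405 nm.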"}, "Calvarial osteoblast [17]": {"test_system": "Calvarial osteoblast", "experiment": "Upregulation of ALP mRNA levels in rat calvarial osteoblasts at 10 nM after 48 hrs by qRT-PCR analysis relative to control", "assay_type": "functional", "outline": "as §1"}}, "note": "Active and inactive are the calls of the source. The calls are words filed in the database; no cut-off is given here."}
{"smiles": "CCOC(=O)C1=C(C)NC2=C(C(=O)CCC2)C1c1cc(C(C)CC)c2oc(C(=O)c3ccc(OC)cc3)cc2c1", "note": "(configuration not stated)", "values": [{"measurement": "fold change (FC)", "setting": "Calvarial osteoblast [1]", "result": "2 - 5.5"}, {"measurement": "fold change (FC)", "setting": "Calvarial osteoblast [2]", "result": "2 - 5.5"}, {"measurement": "fold change (FC)", "setting": "Calvarial osteoblast [3]", "result": "2 - 5.5"}, {"measurement": "OD", "setting": "Calvarial osteoblast [4]", "result": 1.4}, {"measurement": "OD", "setting": "Calvarial osteoblast [5]", "result": 0.25}, {"measurement": "OD", "setting": "Calvarial osteoblast [6]", "result": 0.94}, {"measurement": "fold change (FC)", "setting": "Calvarial osteoblast [7]", "result": "2 - 5.5"}, {"measurement": "fold change (FC)", "setting": "Calvarial osteoblast [8]", "result": "2 - 5.5"}, {"measurement": "fold change (FC)", "setting": "Calvarial osteoblast [9]", "result": "2 - 5.5"}, {"measurement": "fold change (FC)", "setting": "Calvarial osteoblast [10]", "result": "2 - 5.5"}, {"measurement": "OD", "setting": "Calvarial osteoblast [11]", "result": 1.37}, {"measurement": "EC50", "setting": "Calvarial osteoblast [12]", "result": 0.01, "unit": "µM"}, {"measurement": "OD", "setting": "Calvarial osteoblast [13]", "result": 0.99}, {"measurement": "fold change (FC)", "setting": "Calvarial osteoblast [14]", "result": "2 - 5.5"}, {"measurement": "fold change (FC)", "setting": "Calvarial osteoblast [15]", "result": "2 - 5.5"}, {"measurement": "Activity", "setting": "Calvarial osteoblast [16]", "result": "Active"}, {"measurement": "fold change (FC)", "setting": "Calvarial osteoblast [17]", "result": "2 - 5.5"}]}
